Laboratory results from ChEMBL document CHEMBL4145441, “Discovery of N-(5-((5-chloro-4-((2-(isopropylsulfonyl)phenyl)amino)pyrimidin-2-yl)amino)-4-methoxy-2-(4-methyl-1,4-diazepan-1-yl)phenyl)acrylamide (CHMFL-ALK/EGFR-050) as a potent ALK/EGFR dual kinase inhibitor capable of overcoming a variety of ALK/EGFR associated drug resistant mutants in NSCLC” (Eur J Med Chem, 2017).
Active and inactive are the calls of the source. No cut-off for these calls is given here.

Tests used:
[1] = biological target: T1, Epidermal growth factor receptor (Homo sapiens, UniProt P00533); experiment: Inhibition of recombinant human wild-type His-tagged EGFR expressed in mammalian expression system using Tyr 4 peptide as substrate after 1 hr in presence of ATP by Z-LYTE kinase assay
T1 sequence (P00533 whole entry): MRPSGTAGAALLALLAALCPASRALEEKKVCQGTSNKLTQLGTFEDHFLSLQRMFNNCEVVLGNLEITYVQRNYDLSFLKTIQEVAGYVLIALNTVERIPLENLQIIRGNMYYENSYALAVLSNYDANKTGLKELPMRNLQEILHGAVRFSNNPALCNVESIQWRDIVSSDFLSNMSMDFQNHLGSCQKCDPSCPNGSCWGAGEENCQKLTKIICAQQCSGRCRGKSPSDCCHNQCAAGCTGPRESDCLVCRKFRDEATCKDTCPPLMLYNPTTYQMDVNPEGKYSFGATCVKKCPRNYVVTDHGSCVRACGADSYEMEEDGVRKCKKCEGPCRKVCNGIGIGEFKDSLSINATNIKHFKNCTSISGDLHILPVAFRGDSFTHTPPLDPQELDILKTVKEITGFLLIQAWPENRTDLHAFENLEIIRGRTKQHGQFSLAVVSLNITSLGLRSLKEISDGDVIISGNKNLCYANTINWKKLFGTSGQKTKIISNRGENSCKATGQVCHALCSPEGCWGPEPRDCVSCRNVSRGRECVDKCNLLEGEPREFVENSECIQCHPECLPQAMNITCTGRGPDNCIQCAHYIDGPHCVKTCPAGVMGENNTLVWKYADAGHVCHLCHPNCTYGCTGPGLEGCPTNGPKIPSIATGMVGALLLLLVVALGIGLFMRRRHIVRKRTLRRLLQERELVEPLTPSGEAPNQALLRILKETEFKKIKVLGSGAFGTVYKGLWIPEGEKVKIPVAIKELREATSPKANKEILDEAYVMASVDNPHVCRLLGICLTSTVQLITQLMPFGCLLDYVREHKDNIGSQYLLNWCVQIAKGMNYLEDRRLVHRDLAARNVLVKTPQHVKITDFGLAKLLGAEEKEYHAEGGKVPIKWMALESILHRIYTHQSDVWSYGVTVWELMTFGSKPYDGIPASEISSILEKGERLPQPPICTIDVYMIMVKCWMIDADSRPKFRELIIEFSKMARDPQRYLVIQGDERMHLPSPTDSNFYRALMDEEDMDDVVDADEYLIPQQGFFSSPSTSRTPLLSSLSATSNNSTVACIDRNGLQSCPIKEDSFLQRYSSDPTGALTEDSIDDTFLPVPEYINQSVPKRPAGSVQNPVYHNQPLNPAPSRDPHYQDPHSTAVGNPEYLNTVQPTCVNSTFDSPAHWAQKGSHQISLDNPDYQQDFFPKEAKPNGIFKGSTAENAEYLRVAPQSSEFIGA

[2] = biological target: Epidermal growth factor receptor (Homo sapiens, UniProt P00533, L858R/T790M); experiment: Inhibition of recombinant human GST-tagged EGFR L858R/T790M mutant expressed in Baculovirus expression system using Tyr 4 peptide as substrate after 1 hr in presence of ATP by Z-LYTE assay
Chain of Epidermal growth factor receptor (Homo sapiens, UniProt P00533, L858R/T790M) (P00533 25-1210 T790M/L858R limits assumed): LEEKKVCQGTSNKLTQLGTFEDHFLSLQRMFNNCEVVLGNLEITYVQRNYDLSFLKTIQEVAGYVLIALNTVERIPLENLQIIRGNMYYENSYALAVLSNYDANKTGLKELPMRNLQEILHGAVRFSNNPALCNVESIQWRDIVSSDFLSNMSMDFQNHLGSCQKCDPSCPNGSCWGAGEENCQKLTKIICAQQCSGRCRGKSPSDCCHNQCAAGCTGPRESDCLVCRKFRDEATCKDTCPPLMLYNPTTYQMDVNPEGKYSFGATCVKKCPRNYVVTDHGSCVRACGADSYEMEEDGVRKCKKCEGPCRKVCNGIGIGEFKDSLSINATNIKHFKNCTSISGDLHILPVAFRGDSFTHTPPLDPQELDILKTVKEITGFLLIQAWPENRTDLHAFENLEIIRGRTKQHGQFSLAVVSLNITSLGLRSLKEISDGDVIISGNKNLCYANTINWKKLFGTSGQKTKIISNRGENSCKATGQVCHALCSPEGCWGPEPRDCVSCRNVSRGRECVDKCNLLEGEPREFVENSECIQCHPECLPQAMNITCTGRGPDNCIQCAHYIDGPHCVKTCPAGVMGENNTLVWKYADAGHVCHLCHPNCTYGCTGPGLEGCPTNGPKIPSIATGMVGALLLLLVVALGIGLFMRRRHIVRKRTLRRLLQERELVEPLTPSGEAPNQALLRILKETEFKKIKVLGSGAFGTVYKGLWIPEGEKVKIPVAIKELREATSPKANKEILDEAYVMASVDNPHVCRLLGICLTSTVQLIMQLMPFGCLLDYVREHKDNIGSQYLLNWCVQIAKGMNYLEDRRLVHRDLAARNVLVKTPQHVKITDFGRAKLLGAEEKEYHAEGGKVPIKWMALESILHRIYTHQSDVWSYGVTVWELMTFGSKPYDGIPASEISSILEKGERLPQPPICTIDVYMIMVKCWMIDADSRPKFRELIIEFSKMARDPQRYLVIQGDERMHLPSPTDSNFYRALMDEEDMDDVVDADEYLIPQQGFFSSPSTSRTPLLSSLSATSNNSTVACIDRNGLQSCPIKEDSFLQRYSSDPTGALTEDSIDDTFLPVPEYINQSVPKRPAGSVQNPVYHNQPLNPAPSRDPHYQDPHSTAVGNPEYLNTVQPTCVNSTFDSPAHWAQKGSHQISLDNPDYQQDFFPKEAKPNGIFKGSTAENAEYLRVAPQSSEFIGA

[3] = biological target: T1, Epidermal growth factor receptor; experiment: Inhibition of TEL-fused EGFR (unknown origin) expressed in mouse BAF3 cells assessed as decrease in cell proliferation after 72 hrs by CellTiter-Glo assay; format: cell-based
[4] = biological target: T1, Epidermal growth factor receptor; experiment: Inhibition of full length EGFR del19 mutant (unknown origin) expressed in mouse BAF3 cells assessed as decrease in cell proliferation after 72 hrs by CellTiter-Glo assay; format: cell-based
NCI-H1975 [5] = experiment: Cell cycle arrest in human NCI-H1975 cells assessed as accumulation at G0/G1 phase at 0.03 to 1 uM after 24 hrs by propidium iodide/RNase staining-based flow cytometry; format: functional
[6] = system: Epidermal growth factor receptor (Homo sapiens), P00533 [L858R,T790M,C797S]; experiment: Inhibition of full length EGFR L858R/T790M/C797S mutant (unknown origin) expressed in mouse BAF3 cells assessed as decrease in cell proliferation after 72 hrs by CellTiter-Glo assay; format: cell-based
NCI-H1975 [7] = experiment: Antiproliferative activity against human NCI-H1975 cells harboring EGFR L858R/T790M mutant after 72 hrs by CellTiter-Glo assay; format: functional; settings: NCI-H1975, 72 h
Method in brief: (§1)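 Antiproliferative GI50 against H1975 and H3122 cells; each GI50 value obtained from triplicate testing.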

A549 = experiment: Antiproliferative activity against human A549 cells harboring wild-type EGFR after 72 hrs by CellTiter-Glo assay; format: functional; settings: A549, 72 h
NCI-H1355 = experiment: Antiproliferative activity against human NCI-H1355 cells harboring wild-type EGFR after 72 hrs by CellTiter-Glo assay; format: functional; settings: NCI-H1355, 72 h
NCI-H3122 [8] = experiment: Antiproliferative activity against human NCI-H3122 cells harboring EML4-fused ALK varian1 after 72 hrs by CellTiter-Glo assay; format: functional; settings: NCI-H3122, 72 h; method in brief: as §1
[9] = AUC (0 to infinity) in Sprague-Dawley rat at 1 mg/kg, iv; format: ADME, organism-based; design: dose 1 mg/kg, route intravenous, time infinity; settings: in vivo
Method in brief: (§2)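 Rats dosed once intravenously at 1 mg/kg or orally at 10 mg/kg. Plasma exposure parameters derived: AUC0-t, AUC0-∞, MRT(0-t), Cmax, Tmax, T1/2 and oral bioavailability (F%). Values reported as mean ± spread.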

[10] = AUC (0 to infinity) in Sprague-Dawley rat at 10 mg/kg, po; format: ADME, organism-based; design: dose 10 mg/kg, route oral, time infinity; settings: in vivo; method in brief: as §2
[11] = biological target: T1, Epidermal growth factor receptor; experiment: Inhibition of EGFR in human NCI-H1975 cells assessed as inhibition of ERK-1/2 phosphorylation at Thr202/Tyr204 residues at 30 nM after 4 hrs by immunoblotting method; format: cell-based
[12] = biological target: T1, Epidermal growth factor receptor; experiment: Inhibition of EGFR phosphorylation at Y1068 in human PC9 cells at 30 nM after 4 hrs by immunoblotting method; format: cell-based
[13] = biological target: T1, Epidermal growth factor receptor; experiment: Inhibition of EGFR phosphorylation at Y1068 in human A549 cells at 300 nM after 4 hrs by immunoblotting method; format: cell-based
[14] = biological target: T1, Epidermal growth factor receptor; experiment: Inhibition of EGFR in human A549 cells assessed as reduction in EGF-induced AKT phosphorylation at Ser473 residue up to 3 uM after 4 hrs by immunoblotting method; format: cell-based
[15] = biological target: T1, Epidermal growth factor receptor; experiment: Inhibition of EGFR in human A549 cells assessed as reduction in EGF-induced P70S6K phosphorylation at Thr389 residue up to 3 uM after 4 hrs by immunoblotting method; format: cell-based
NCI-H1975 [16] = experiment: Induction of apoptosis in human NCI-H1975 cells assessed as increase in cleaved PARP expression level at 300 nM to 1 uM after 24 hrs by Western blot method; format: functional, cell-based
PC-9 = experiment: Induction of apoptosis in human PC9 cells assessed as increase in cleaved PARP expression level at 300 nM to 1 uM after 24 hrs by Western blot method; format: functional, cell-based
NCI-H3122 [17] = experiment: Antitumor activity against human NCI-H3122 cells xenografted in nu/nu mouse assessed as tumor growth inhibition at 10 mg/kg, po qd administered for 28 days; format: functional; settings: 672 h, read-out: TGI
Homo sapiens = species: Homo sapiens; experiment: Selectivity index, ratio of IC50 for recombinant human wild-type His-tagged EGFR to IC50 for recombinant human GST-tagged EGFR T790M mutant
[18] = system: ALK tyrosine kinase receptor (Homo sapiens), Q9UM73 [C1156Y]
Chain of ALK tyrosine kinase receptor (Homo sapiens), Q9UM73 [C1156Y] (Q9UM73 whole entry C1156Y, looked up): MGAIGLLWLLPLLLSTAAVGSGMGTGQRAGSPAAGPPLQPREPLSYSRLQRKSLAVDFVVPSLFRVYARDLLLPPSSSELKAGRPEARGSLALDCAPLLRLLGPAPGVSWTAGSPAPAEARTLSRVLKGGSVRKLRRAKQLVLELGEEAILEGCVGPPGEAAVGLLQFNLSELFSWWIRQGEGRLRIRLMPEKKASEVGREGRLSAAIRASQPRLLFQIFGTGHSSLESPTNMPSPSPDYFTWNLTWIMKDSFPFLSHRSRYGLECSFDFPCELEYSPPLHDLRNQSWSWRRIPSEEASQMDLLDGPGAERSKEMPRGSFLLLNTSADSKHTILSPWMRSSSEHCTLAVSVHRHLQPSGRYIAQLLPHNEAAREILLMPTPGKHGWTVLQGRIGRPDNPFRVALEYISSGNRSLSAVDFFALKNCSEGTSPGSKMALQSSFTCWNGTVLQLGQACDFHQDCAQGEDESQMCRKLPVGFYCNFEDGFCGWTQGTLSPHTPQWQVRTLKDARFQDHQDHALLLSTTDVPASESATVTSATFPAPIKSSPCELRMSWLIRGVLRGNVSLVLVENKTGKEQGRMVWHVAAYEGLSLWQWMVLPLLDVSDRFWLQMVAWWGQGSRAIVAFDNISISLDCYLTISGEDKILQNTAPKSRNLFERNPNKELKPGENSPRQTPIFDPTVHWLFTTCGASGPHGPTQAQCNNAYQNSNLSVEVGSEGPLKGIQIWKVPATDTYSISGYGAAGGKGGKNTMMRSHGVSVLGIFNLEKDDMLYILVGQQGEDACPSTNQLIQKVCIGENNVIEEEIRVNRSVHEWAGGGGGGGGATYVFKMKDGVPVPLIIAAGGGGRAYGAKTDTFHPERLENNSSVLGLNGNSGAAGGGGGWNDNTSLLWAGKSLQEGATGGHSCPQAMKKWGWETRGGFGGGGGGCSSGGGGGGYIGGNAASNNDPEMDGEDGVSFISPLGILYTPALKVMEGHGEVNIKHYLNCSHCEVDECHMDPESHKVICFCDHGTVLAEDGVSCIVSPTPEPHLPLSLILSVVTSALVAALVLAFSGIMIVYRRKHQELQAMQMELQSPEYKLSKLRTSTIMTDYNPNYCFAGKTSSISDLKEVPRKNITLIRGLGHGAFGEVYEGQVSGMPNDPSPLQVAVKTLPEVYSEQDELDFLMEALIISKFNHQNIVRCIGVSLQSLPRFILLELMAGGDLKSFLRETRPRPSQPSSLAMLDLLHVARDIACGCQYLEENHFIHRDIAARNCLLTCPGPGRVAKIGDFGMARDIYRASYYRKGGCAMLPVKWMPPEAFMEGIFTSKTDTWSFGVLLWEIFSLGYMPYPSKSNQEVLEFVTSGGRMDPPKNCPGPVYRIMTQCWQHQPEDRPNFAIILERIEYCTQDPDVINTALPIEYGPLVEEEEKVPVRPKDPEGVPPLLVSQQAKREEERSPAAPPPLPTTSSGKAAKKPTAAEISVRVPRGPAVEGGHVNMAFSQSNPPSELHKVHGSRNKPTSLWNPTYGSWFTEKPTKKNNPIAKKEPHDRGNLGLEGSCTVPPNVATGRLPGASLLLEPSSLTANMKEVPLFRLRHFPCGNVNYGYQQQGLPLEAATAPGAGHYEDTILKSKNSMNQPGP

[19] = system: ALK tyrosine kinase receptor (Homo sapiens), Q9UM73 [G1202R]
Chain of ALK tyrosine kinase receptor (Homo sapiens), Q9UM73 [G1202R] (Q9UM73 whole entry G1202R): as the sequence (Q9UM73 whole entry C1156Y, looked up) above, with Y1156C, G1202R counted along it

NCI-H1975 [20] = experiment: Antitumor activity against human NCI-H1975 cells xenografted in nu/nu mouse assessed as tumor growth inhibition at 40 mg/kg, po qd administered for 21 days; settings: 504 h, read-out: TGI
NCI-H1975 [21] = experiment: Antitumor activity against human NCI-H1975 cells xenografted in nu/nu mouse assessed as tumor weight at 10 mg/kg, po qd administered for 21 days (reference value: 6.05g)

`C=CC(=O)Nc1cc(Nc2ncc(Cl)c(Nc3ccccc3S(=O)(=O)C(C)C)n2)c(OC)cc1N1CCCN(C)CC1` showed an IC50 [1] of 108 nM, an IC50 [2] of 3.6 nM and a GI50 [3] of 16 nM. For the same compound, the GI50 [4] was 8.5 nM, the Activity (NCI-H1975 [5]) was “Active” and the GI50 [6] was 1100 nM. It also gave a GI50 (NCI-H1975 [7]) of 15 nM, a GI50 (A549) of 5600 nM and a GI50 (NCI-H1355) of 1400 nM. For the same compound, the GI50 (NCI-H3122 [8]) was < 0.3 nM, the AUC(0-inf) [9] was 720 ng·h/mL and the AUC(0-inf) [10] was 1300 ng·h/mL. The inhibition [11] was “Active”, the inhibition [12] was “Active” and the inhibition [13] was “Active”. The inhibition [14] was “inactive”, the inhibition [15] was “inactive” and the Activity (NCI-H1975 [16]) was “Active”. The Activity (PC-9) was “Active”, the inhibition in vivo at 10 mg/kg (NCI-H3122 [17]) was 10.8% and the Ratio IC50 (Homo sapiens) was 20 to 30. It also gave a GI50 [18] of 6.9 nM, a GI50 [19] of 460 nM and an inhibition in vivo at 40 mg/kg (NCI-H1975 [20]) of 99%. For the same compound, the Activity (NCI-H1975 [21]) was 1.58 g.
